High-throughput results deposited in PubChem by The Scripps Research Institute Molecular Screening Center.
MC4R antagonist: MC4R antagonists of cAMP signaling, primary screen, cell-based, TR-FRET, antagonist arm of biased-ligand search | MC4R-expressing cells, MTII-stimulated cAMP, LANCE TR-FRET | inhibition, % at 6.5 µM | 360,000 compounds, 0.48% hits | Melanocortin receptor 4 (Homo sapiens), P32245;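 active means inhibition above its plate's cutoff, the mean of tested wells on that plate plus 3 SD, cut at about 29% in these data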;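 further: 0% = Melanotan II alone and 100% = Melanotan II plus saturating MCL0020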
Target sequence (P32245 whole entry, looked up): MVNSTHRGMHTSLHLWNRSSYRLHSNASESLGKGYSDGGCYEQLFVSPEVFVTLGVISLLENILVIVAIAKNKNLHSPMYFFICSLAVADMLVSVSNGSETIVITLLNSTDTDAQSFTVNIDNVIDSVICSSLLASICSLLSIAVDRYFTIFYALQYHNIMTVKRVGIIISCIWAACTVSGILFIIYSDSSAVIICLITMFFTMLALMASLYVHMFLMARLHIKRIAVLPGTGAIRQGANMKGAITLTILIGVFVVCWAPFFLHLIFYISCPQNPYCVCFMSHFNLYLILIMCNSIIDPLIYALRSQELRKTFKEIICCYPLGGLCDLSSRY
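Material – human MC4R-expressing U2OS cells · Repeats – no replicates · Detection – TR-FRET with Eu-cAMP and labeled anti-cAMP, 671 nm · Times – compound 30 min, challenge 1 h, detection 1 h · Compound – single nominal compound dose of 6.5 µM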
MC4R ag barr: MC4R agonists recruiting beta-arrestin, primary screen, cell-based, luminescence, agonist arm of biased-ligand search; Melanocortin receptor 4 (Homo sapiens), P32245; U2OS MC4R beta-arrestin complementation; percent of melanotan II response, DMSO zero; activation, % at 8.9 µM; 360,000 compounds, 0.98% hits; AID 540308, 2011;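 active means activation above a per-plate cutoff, the mean activation of sample wells on that plate plus 3 SD, cut at about 8% in these data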
MsrA inh: bovine MsrA enzyme inhibitors, primary screen, biochemical, absorbance, HTS; inhibition, % at 15.5 µM; purified bovine MsrA, absorbance read-out; Methionine sulfoxide reductase A (Bos taurus); 360,000 compounds, 0.75% hits; in the data active means inhibition above about 4.5%;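 further: 0% = vehicle wells with enzyme and 100% = reference inhibitor wells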
MsrA act: bovine MsrA enzyme activators, primary screen, biochemical, absorbance, HTS. AID 602163, 2012. purified bovine MsrA, absorbance read-out. activation, % at 10.6 µM. 360,000 compounds, 0.3% hits. Methionine sulfoxide reductase A (Bos taurus); in the data active means activation above about 7.5%;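 further: 0% = vehicle and 100% = reference activator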
U2OS cAMP counter: nonselective cAMP signaling inhibitors, parental cells, counter-screen for MC4R biased antagonist project, cell-based, TR-FRET, U2OS, forskolin, triplicate. shares compounds with MC4R antagonist. 1,600 compounds, 26% hits. LANCE TR-FRET. inhibition, % at 6.5 µM;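 active means mean inhibition over triplicates above the low-control well mean plus 3 SD, set per campaign, cut at about 13% in these data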;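 further: signal is single emission at 671 nm which falls as cellular cAMP rises; 0% = forskolin-stimulated wells and 100% = buffer without forskolin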
MC4R antag conf: MC4R cAMP antagonists, retest, confirmation, cell-based, TR-FRET; MC4R-expressing cells, MTII-stimulated cAMP; shares compounds with MC4R antagonist; 1,600 compounds, 27% hits; inhibition, % at 6.5 µM; in the data active means inhibition above about 29%;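 further: 0% = agonist stimulated wells alone and 100% = agonist stimulated wells plus saturating reference antagonist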
Active calls of the source: *; . = no result shown. Only some compounds are listed: those with a hit (about 2.3% of all), similar ones and a draw of the others.

SMILES	MC4R antagonist	MC4R ag barr	MsrA inh	MsrA act	U2OS cAMP counter	MC4R antag conf
O=C(NCCOc1ccccc1Cl)c1ncn[nH]1	30*	0	-1	-2	-2	-9
O=S(=O)(/C(=C/c1ccc(C(F)(F)F)cc1)c1nc2ccccc2[nH]1)c1ccccc1	35*	-2	1	-2	13*	48*
COC(=O)[C@H](CC(C)C)NC(=O)N1CCC(C)CC1	33*	-1	0	-1	5	4
Cc1cc(NC(=O)/C(C#N)=C/c2ccc(-c3ccc(SC(F)F)cc3)o2)n(-c2ccccc2)n1	36*	-2	-1	-3	2	-6
CCOC(=O)C1(C)NC(c2ccc(OC)c(OC)c2)C2C(=O)N(c3cccc(C(C)=O)c3)C(=O)C21 (stereo not drawn)	9	0	1	-6	.	.
CC(=O)Nc1ccc(S(=O)(=O)N[C@@H](C)C(=O)OCC(=O)c2ccc(Br)s2)cc1	34*	-2	0	-3	33*	55*
COc1ccc(C(=O)c2sc(Nc3ccccc3)c(C(=O)Nc3ccc(OC)c(OC)c3)c2N)cc1	9	-2	0	1	.	.
COc1ccc(OC)c(C(=O)c2coc3ccc(OCC(=O)O)cc23)c1	3	-1	1	-2	.	.
CSC1=C(C#N)C(=O)NC(c2ccccc2O)S1 (stereo not drawn)	13	0	2	-7	.	.
O=C(Nc1nc(=O)n(C(=O)C2CC2)s1)c1ccccc1	30*	1	1	-2	1	-2
COc1ccc(-c2c3c([nH]c(=S)c2C#N)CCC3)cc1	88*	0	1	-10	20*	35*
Cc1c(/C=C(\C#N)c2nn(-c3ccccc3)c(N)c2C#N)c2ccccc2n1Cc1ccc(F)cc1	-6	0	-2	-7	.	.
CSc1ccccc1-c1n[nH]c(=S)o1	90*	-2	1	6	50*	94*
NC(=O)c1cccc2ccccc12	32*	-1	0	-3	2	-8
COc1ccc(NC(=O)COC(=O)C2CC(=O)N(c3ccc(C)cc3)C2)cc1 (stereo not drawn)	42*	1	0	0	-1	-3
O=C(CCCC(=O)N(CC(=O)NC1CCCCC1)Cc1ccccc1)Nc1ccccn1	10	1	-2	-1	.	.
CCN(c1ccccc1)S(=O)(=O)c1cc(C(=O)OC2CCOC2=O)ccc1C (stereo not drawn)	40*	-3	0	-3	24*	37*
CC(=O)c1cccc(CN2CCN(C3CCCC3)C(CCO)C2)c1 (stereo not drawn)	29*	0	-1	-2	0	4
COc1ccc(OCCCn2ccnc2)cc1	-1	-2	0	-2	.	.
NC(=S)NN=Cc1ccc(-c2ccc(S(=O)(=O)Nc3ncccn3)cc2)o1	1	-2	3	-7	.	.
Cc1nn(C)c(C)c1C(=O)NN	5	-1	0	-13	.	.
Nc1cc(=O)[nH]c(SCC(=O)N2N=C(c3ccc4ccccc4c3)CC2c2ccccc2)n1 (stereo not drawn)	24	7	1	-3	.	.
O=S(=O)(NCc1ccco1)c1cnc(Cl)c(Br)c1	42*	-2	-1	-13	30*	67*
Cc1ccc2c(CC(=O)OCc3cc(=O)n4c(n3)sc3ccccc34)coc2c1	11	0	1	-1	.	.
CCOC(=O)c1cnc2c(ccc3ccccc32)c1Cl	-1	-2	-1	-5	.	.
SMILES	MC4R antagonist	MC4R ag barr	MsrA inh	MsrA act	U2OS cAMP counter	MC4R antag conf
COc1ccc(NC(=O)Nc2cccc3c2O[C@H](CN(C)C(=O)Nc2ccc(C(F)(F)F)cc2)[C@@H](C)CN([C@H](C)CO)C3=O)cc1	35*	0	.	0	1	19
Cc1ccc(C(=O)NC(=S)Nc2ccc(N3CCOCC3)cc2)c(C)c1	9	-1	1	-3	.	.
CCOc1ccccc1-c1nc(-c2ccc(NC(=O)Cc3ccccc3OC)cc2)no1	4	-1	2	-8	.	.
CCCN(CCC)C(=O)COc1cc(=O)n(CC)c2ccccc12	3	0	0	-2	.	.
Cc1cccc(C(=O)NCC(=O)OCC(=O)N(C)CC(=O)Nc2ccc(F)cc2)c1	4	-1	0	-3	.	.
O=C(Cc1ccc(O)cc1)NC1CCCCCC1	2	1	0	0	.	.
O=C(Nc1ccc(Nc2ccccc2)cc1)C1CC1	-5	-2	-1	7	.	.
Cc1ccc(S(=O)(=O)N2CCCCC2)cc1NC(=O)COC(=O)CNC(=O)c1cc(Cl)cc([N+](=O)[O-])c1	31*	-2	0	-1	5	3
COCCCn1c(=S)[nH]c2ncccc2c1=O	-1	0	1	-9	.	.
CCOC(=O)[C@@H]1[C@H]2COc3cc(OC)ccc3[C@@H]2N2C(=O)N(c3cccc(Cl)c3)C(=O)[C@@]12C	5	1	.	-13	.	.
O=C(NCCN1C(=O)S/C(=C\c2ccc(OC(F)F)cc2)C1=O)C1=COCCO1	3	1	.	-5	.	.
Cc1cc(N2CCCC2=O)ccc1S(=O)(=O)Nc1c(C)nn(C)c1C	34*	0	0	-2	1	12
Cc1nc2ccccc2c(=O)n1/N=C/c1ccc(F)cc1	2	-2	0	3	.	.
CC(C)Cn1c(N)c(C(=O)COC(=O)c2ccc([N+](=O)[O-])o2)c(=O)n(C)c1=O	35*	-2	1	1	10	19
Cc1cccc(-n2c(-c3ccoc3C)n[nH]c2=S)c1	30*	1	2	0	4	0
COc1ccc(CC(N)c2csc(NC(=O)c3cccc(OC(F)(F)F)c3)n2)cc1 (stereo not drawn)	-12	8.9*	-1	-5	.	.
COc1ccc2c(C#CCCO)c(-c3ccc(S(C)(=O)=O)cc3)sc2c1	36*	8	0	-15	-5	5
CCOCCCNC(C(=O)Nc1ccc(OC)c(Cl)c1)c1ccccc1 (stereo not drawn)	9	-1	0	1	.	.
O=C(CSc1n[nH]c(=O)[nH]c1=O)N/N=C/c1ccccc1O	1	-1	0	1	.	.
CCOCCCNC(=O)c1cc(-c2ccc(Br)s2)nc2ccccc12	37*	-1	1	-2	33*	63*
COc1ccc(C(=O)OCC(=O)NC(C)CCc2ccccc2)cc1 (stereo not drawn)	7	1	-1	-2	.	.
O=C1C(=O)N(c2ccccn2)C(c2cccc(F)c2)/C1=C(/O)c1ccccc1 (stereo not drawn)	29*	1	.	-1	-2	-23
